In article PMC4153964 (Drugs in R&D, 2014):
Read-outs that look alike come from different tables or passages of the source.

What was measured:
[1] = assay type: in vivo, healthy Korean male volunteers; settings: for Pharmacokinetic effect on the co-administered drug: steady-state gemigliptin 50 mg, single-dose glimepiride 4 mg
Procedure, shortened: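 Randomized open-label crossover. Oral gemigliptin 50 mg once daily for 6 days with glimepiride 4 mg co-administered on day 7, versus single glimepiride 4 mg. Heparinized plasma was sampled to 24 h (days 6–7 at 0–14 h, day 8 at 0 h). LC–MS/MS; LLOQ 0.5 ng/mL gemigliptin, 1 ng/mL glimepiride. Non-compartmental AUC by linear-up/log-down trapezoidal method. Log-transformed GMRs with 90 % CI from mixed-effects ANOVA.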

Tolerability assessments = assay type: in vivo, healthy Korean male volunteers
Procedure, shortened: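 Subjects receiving more than one dose were included. Medical staff monitored adverse events after dosing. Vital signs were taken seated after ≥5 min rest. 12-lead ECG was recorded before blood sampling. Physical examinations were done, and hematology, biochemistry and urinalysis were drawn after >8 h fasting. Investigators judged abnormal findings for clinical significance and relation to study drug.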

[2] = stated as known, no reference given; cited from earlier work
cytochrome P450 (CYP) = settings: cited from earlier work
[3] = cited from earlier work
[4] = cited from earlier work; for t max: oral
[5] = cited from earlier work; remark: listed apart in the source
[6] = single ascending-dose study, healthy volunteers, 50–400 mg
[7] = glimepiride 4 mg + gemigliptin 50 mg, day 7
[8] = glimepiride 4 mg single dose only
[9] = another study, subjects all Caucasian
[10] = single-dose 4 mg, healthy volunteers, ref Malerczyk et al. [20]
[11] = plasma, glimepiride 4 mg single dose only

Compound: N[C@@H](CC(=O)N1CCc2c(nc(C(F)(F)F)nc2C(F)(F)F)C1)CN1CC(F)(F)CCC1=O [Gemigliptin]
- t max ([1]; male, human, plasma, oral, 50 mg, t max,ss, median (min–max), plasma, day 6, gemigliptin 50 mg once daily only): 1.5 h
- AUC ([1]; male, human, plasma, po, 50 mg): 798 ng·h/mL
- Cmax ([1]; male, human, plasma, po, 50 mg, C max,ss, mean (SD), plasma, day 6, gemigliptin 50 mg once daily only, oral): 80.2 ng/mL
- Pharmacokinetic effect on the co-administered drug [1]: nor did gemigliptin affect the pharmacokinetics of single-dose glimepiride
- Adverse events during dosing (events and participants) (Tolerability assessments; repeated gemigliptin dosing, 50 mg/day, 23 participants): six AEs occurred in four participants
- Adverse events considered possibly related to the study drug (Tolerability assessments; rhinorrhea, constipation, and headache): three AEs in three participants were considered possibly related to the study drug
- protein binding [2]: no strong protein-binding characteristics
- inhibitory or induction potential (cytochrome P450 (CYP); gemigliptin and its metabolites, preclinical studies, ref Gemigliptin IB version 6.0, September 2012): very low
- major metabolic route (cytochrome P450 (CYP); preclinical studies, ref Gemigliptin IB version 6.0, September 2012): via cytochrome P450 (CYP) 3A4
- effects on cytochromes (cytochrome P450 (CYP); stated as known, no reference given): no significant effects on cytochromes
- half-life ([3]; day 1 of a previous study using 24 h sampling): 7.4 to 9.3 h
- accumulation ([3]; previous multiple-dose study): accumulation was reported
- half-life ([3]; previous multiple-dose study): approximately 17 h
- half-life ([3]; previously reported by multiple-dose studies, sampling ≤72 h after the last dose): 16.6 to 20.1 h
- mean t ½ [3, 6]: 16.7 to 21.3 h
- t max [3, 6]: 0.5 to 5.1 h

Compound: CCC1=C(C)CN(C(=O)NCCc2ccc(S(=O)(=O)NC(=O)N[C@H]3CC[C@H](C)CC3)cc2)C1=O [Glimepiride]
- t max, median (min–max) [1, 7]: 3.0 (2.0–5.0) h
- t max, median (min–max) [1, 8]: 4.0 (2.0–5.0) h
- Pharmacokinetic effect on the co-administered drug [1]: no pharmacokinetic effects on steady-state gemigliptin
- accumulation ([4]; after multiple dosing): without accumulation
- oral absorption ([4]; after oral administration): completely absorbed
- AUClast (geometric mean) [4, 9]: 8,753 ng · h/mL
- geometric C max mean [4, 9]: 1,084 ng/mL
- half-life [4]: < 5 h
- accumulation ([4]; multiple doses, 1 day vs 7 days, T2DM patients): does not accumulate
- t max ([4]; T2DM patients): 2.4 to 3.75 h
- t max ([4]; healthy volunteers): 0.7 to 2.8 h
- mean AUC [4, 10]: 1,297 μg/L · h
- mean C max [4, 10]: 307.8 ng/mL

Compound: CCC1=C(C)CN(C(=O)NCCc2ccc(S(=O)(=O)NC(=O)NC3CCC(CO)CC3)cc2)C1=O (stereo not drawn) [M1]
- t max, median (min–max) [1, 7]: 4.0 (3.0–6.0) h
- t max, median (min–max) [1, 8]: 4.0 (3.0–6.0) h
- AUClast, mean (SD) [1, 11]: 189.88 (52.77) ng · h/mL
- C max, mean (SD) [1, 11]: 28.26 (8.40) ng/mL

Compound: OC(Cn1cncn1)(Cn1cncn1)c1ccc(F)cc1F [fluconazole]
- effect on plasma concentrations of glimepiride [5]: increase plasma concentrations of glimepiride

Compound: CC#CCn1c(N2CCC[C@@H](N)C2)nc2c1c(=O)n(Cc1nc(C)c3ccccc3n1)c(=O)n2C [linagliptin]
- pharmacokinetics on coadministration of linagliptin and glyburide ([5]; linagliptin 5 mg/day × 6 days, glyburide single-dose 1.75 mg): not affected

Compound: N[C@@H](CC(=O)N1CCn2c(nnc2C(F)(F)F)C1)Cc1cc(F)c(F)cc1F [sitagliptin]
- effect on the pharmacokinetics of glyburide [5]: does not affect the pharmacokinetics of glyburide
